ChEMBL document CHEMBL1125109, “High potency dipeptide sweeteners. 1. L-aspartyl-D-phenylglycine esters” (J Med Chem, 1990)

Experiment: Sweetness potency relative to 5-10% of sucrose
Type: functional
How it was run: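 Human taste panel: five to ten expert male panelists tasted and spat 10 mL of sweetener solution, rating sweetness potency and quality against five sucrose standards (0.04 M/1.4% to 0.35 M/12.0%). Test solution generally equivalent to 5–10% sucrose. Potency = equi-sweet sucrose concentration divided by actual sweetener concentration; mean ± 95% confidence limit. Acute oral rat toxicity tested first.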

Compared with N[C@@H](CC(=O)O)C(=O)N[C@@H](C(=O)OC1CC2CCC1C2)c1ccccc1 (stereo in doubt; 26), CC1CCC(C)C1OC(=O)[C@H](NC(=O)[C@@H](N)CC(=O)O)c1ccccc1 (stereo partly specified) is higher in Potency: 20 for the first, 380 for the second.

First: COC(=O)C(NC(=O)[C@@H](N)CC(=O)O)C(=O)O[C@@H]1C(C)(C)C2CC[C@]1(C)C2 (stereo partly specified)
Second: CC12CCC(C1)C(C)(C)C2OC(=O)[C@H](NC(=O)[C@@H](N)CC(=O)O)c1ccc(O)cc1 (stereo partly specified)
The Potency of the first is higher: 50000 for the first, 420 for the second.

Going from N[C@@H](CC(=O)O)C(=O)N[C@@H](C(=O)OC1C2CC3COC1C3C2)c1ccccc1 (stereo partly specified) to N[C@@H](CC(=O)O)C(=O)N[C@@H](C(=O)OC1CC2CCC1C2)c1ccccc1 (stereo in doubt; 28), the Potency rises from 80 to 180.

Compared with CC1(C)C2CCC1(C)C(OC(=O)[C@H](NC(=O)[C@@H](N)CC(=O)O)c1ccccc1)C2 (stereo partly specified), CC1(C)C2CC[C@](C)(C2)[C@@H]1OC(=O)[C@H](NC(=O)[C@@H](N)CC(=O)O)c1ccccc1 (stereo in doubt; 29) is higher in Potency: 0 for the first, 1200 for the second.

Compared with CC12CC(O)C(C1)C(C)(C)C2OC(=O)[C@H](NC(=O)[C@@H](N)CC(=O)O)c1ccccc1 (stereo partly specified), CC1(C)CCC(C)(C)C1OC(=O)[C@H](NC(=O)[C@@H](N)CC(=O)O)c1ccccc1 is higher in Potency: 100 for the first, 190 for the second.

Going from CC1CCCC(C)C1OC(=O)[C@H](NC(=O)[C@@H](N)CC(=O)O)c1ccccc1 (stereo partly specified) to CC1(OC(=O)[C@H](NC(=O)[C@@H](N)CC(=O)O)c2ccccc2)CC2CCC1C2 (stereo partly specified), the Potency falls from 210 to 40.

Compared with CC1(C)SC(C)(C)C1OC(=O)[C@H](NC(=O)[C@@H](N)CC(=O)O)c1ccccc1, CC(OC(=O)[C@H](NC(=O)[C@@H](N)CC(=O)O)c1ccccc1)C(C)(C)C (stereo partly specified) is lower in Potency: 300 for the first, 30 for the second.

Compared with CC12CCC(O1)C(C)(C)C2COC(=O)[C@H](NC(=O)[C@@H](N)CC(=O)O)c1ccccc1 (stereo partly specified), CC12CCC(C1)C(C)(C)C2OC(=O)[C@H](NC(=O)[C@@H](N)CC(=O)O)c1ccccc1F (stereo partly specified) is higher in Potency: 0 for the first, 720 for the second.
